Measured values pooled from the literature.
Lines come from different studies, so protocols differ.
Target: Bone morphogenetic protein receptor type-2 (BMPR2, Homo sapiens, UniProt Q13873)
Residues used in one study (Q13873 27-1038): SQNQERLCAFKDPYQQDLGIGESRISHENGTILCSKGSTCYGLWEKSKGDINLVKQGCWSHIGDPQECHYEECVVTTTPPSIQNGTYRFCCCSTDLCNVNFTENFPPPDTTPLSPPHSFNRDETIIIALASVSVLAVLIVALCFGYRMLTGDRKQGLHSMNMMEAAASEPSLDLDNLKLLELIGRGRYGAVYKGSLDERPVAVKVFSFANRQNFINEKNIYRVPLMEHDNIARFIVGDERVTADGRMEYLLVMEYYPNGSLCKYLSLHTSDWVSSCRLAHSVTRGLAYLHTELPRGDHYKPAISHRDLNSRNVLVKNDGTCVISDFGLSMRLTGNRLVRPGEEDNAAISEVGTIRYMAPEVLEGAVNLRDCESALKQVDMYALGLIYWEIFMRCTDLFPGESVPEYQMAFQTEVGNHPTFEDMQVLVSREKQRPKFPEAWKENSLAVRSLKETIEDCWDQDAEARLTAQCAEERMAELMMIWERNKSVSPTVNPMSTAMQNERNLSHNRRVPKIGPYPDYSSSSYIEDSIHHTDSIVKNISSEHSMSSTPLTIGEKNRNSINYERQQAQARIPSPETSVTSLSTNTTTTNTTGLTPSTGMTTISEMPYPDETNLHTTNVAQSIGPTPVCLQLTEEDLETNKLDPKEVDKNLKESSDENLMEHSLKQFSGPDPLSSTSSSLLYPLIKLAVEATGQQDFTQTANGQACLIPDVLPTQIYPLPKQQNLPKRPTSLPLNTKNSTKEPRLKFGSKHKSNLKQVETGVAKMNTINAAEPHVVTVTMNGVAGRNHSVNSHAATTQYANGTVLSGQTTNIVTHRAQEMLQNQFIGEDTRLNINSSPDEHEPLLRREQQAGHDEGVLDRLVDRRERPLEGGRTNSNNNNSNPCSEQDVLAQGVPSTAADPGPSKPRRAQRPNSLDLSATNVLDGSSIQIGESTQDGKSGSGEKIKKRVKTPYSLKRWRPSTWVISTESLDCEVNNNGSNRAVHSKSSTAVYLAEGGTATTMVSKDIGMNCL

COc1cc(-c2cn(C3CCc4c(F)cccc4N(CC(F)(F)F)C3=O)nn2)ccc1-n1cnc(C)c1 (stereo not drawn)  remaining binding (cell-free assay; competition with immobilised ligand; 1 µM): 100%
CS(=O)(=O)Nc1cccc(-c2csc(NC(=O)CSc3nc4nccnc4c(=O)n3CCc3ccccc3)n2)c1  inhibition (enzyme activity; inhibitor; 10 µM): 3%
CS(=O)(=O)NCC[C@H](NC(=O)c1cncc2c1cnn2-c1ccc(F)cc1)c1ccnc(S(C)(=O)=O)c1  remaining binding (cell-free assay; competition with immobilised ligand; 1 µM): 100%
CC(C)(O)[C@H]1CC[C@H](Nc2ccc3ncc(-c4cccc(C(F)(F)F)c4)n3n2)CC1  remaining activity (enzyme activity; inhibitor; 1 µM): 37.3%
Cc1nccc(COC(=O)N2C[C@@H]3[C@@H](CNC(=O)c4ccc5[nH]nnc5c4)[C@@H]3C2)n1  remaining binding (cell-free assay; competition with immobilised ligand; 1 µM): 81%
Cn1c2c(c3ccc(Cl)c(Cl)c31)C(C#N)C1(CCNCC1)NC2=O (racemic)  ΔTm (thermal stability; DSF; 10 µM): 0.3 °C
CN1CC(Oc2cnc(C#N)cc2-c2ccn3nc(NC(=O)C4CC4)cc3c2)C1  inhibition (enzyme activity; inhibitor; 1 µM): 1%
Cn1c2c(c3ccc(Cl)c(Cl)c31)C(C#N)C1(CCOCC1)NC2=O (stereo not drawn)  ΔTm (thermal stability; DSF; 10 µM): 0.9 °C
O=C(Nc1cnn(-c2csc(C(=O)NC3COC3)c2)c1)Nc1c(F)cccc1Cl  remaining activity (enzyme activity; inhibitor; 5 µM): 77.2%
Cc1ccc(C(=O)Nc2ccc(CN3CCN(C)CC3)c(C(F)(F)F)c2)cc1C#Cc1cnc2cccnn12  remaining signal (cell-free assay; 23.5 nM): 98%
Cn1c2c(Cl)c(Cl)ccc2c2cn[nH]c(=O)c21  ΔTm (thermal stability; DSF; 10 µM): 2.9 °C
Cn1cncc1C1=CN(c2ncnc3[nH]cnc23)CCS1  inhibition (enzyme activity; inhibitor; radiometric; 2 µM): 74%
